Source: ChEMBL document CHEMBL4680335, “Synthesis, anticancer and antimicrobial evaluation of new benzofuran based derivatives: PI3K inhibition, quorum sensing and molecular modeling study” (Bioorg Med Chem, 2021)
In brackets after ≈: the same amount, converted by molar mass. Values belong to the compound of their own block, whether it stands above or below them.

Columns and labels:
HepG2 = experiment: Antiproliferative activity against human HepG2 cells assessed as reduction in cell growth; format: functional, cell-based
MCF7 [1] = experiment: Antiproliferative activity against human MCF7 cells assessed as reduction in cell growth; format: functional, cell-based
HeLa = experiment: Antiproliferative activity against human HeLa cells assessed as reduction in cell growth; format: functional, cell-based
PC-3 = experiment: Antiproliferative activity against human PC3 cells assessed as reduction in cell growth; format: functional, cell-based
Staphylococcus aureus [2] = experiment: Antibacterial activity against Staphylococcus aureus ATCC 29213 assessed as diameter of zone inhibition at 5 mg/ml incubated for 24 hrs by agar plate diffusion method; format: functional; details: read-out: DIZ
Procedure, shortened: (§1)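 Cup (well) agar diffusion in Mueller Hinton agar. Overnight MH broth culture diluted to 0.5 McFarland; 20 μL mixed into MH agar at 50 °C, poured into 9-cm plates. Wells cut with a cork borer and filled with 100 μL compound in DMSO (final 5 mg/mL). DMSO as negative control, ampicillin/clavulanic acid as reference. 37 °C, 24 h; inhibition zone diameter in mm.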

Bacillus cereus [3] = experiment: Antibacterial activity against Bacillus cereus UW85 assessed as diameter of zone inhibition at 5 mg/ml incubated for 24 hrs by agar plate diffusion method; format: functional; details: read-out: DIZ; procedure, shortened: as §1
Staphylococcus aureus [4] = experiment: Antibacterial activity against Staphylococcus aureus ATCC 29213 assessed as reduction in bacterial growth incubated for 18 hrs by two-fold serial dilution method; format: functional
Procedure, shortened: (§2)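 Broth microdilution per CLSI 2015. Selection: compounds active in agar diffusion. Twofold (1:1) dilutions in 0.1 ml MH broth; inoculum 5 × 10^6 CFU/ml diluted suspension. Ampicillin/clavulanic acid as positive control.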

Bacillus cereus [5] = experiment: Antibacterial activity against Bacillus cereus UW85 assessed as reduction in bacterial growth incubated for 18 hrs by two-fold serial dilution method; format: functional; procedure, shortened: as §2
[6] = Inhibition of quorum sensing in Chromobacterium violaceum ATCC 12472 assessed as inhibition zone at 5 mg/ml incubated for 48 hrs by well diffusion method; format: functional; details: read-out: IZ
Procedure, shortened: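 Chromobacterium violaceum ATCC 12472 grown in LB broth at 28 °C, 48 h. 50 μL inoculated into 5 ml soft LB agar and overlaid on LB agar plates. Wells received 100 μL compound in DMSO (5 mg/ml); DMSO as negative control. 28 °C, 48 h. Growth-inhibition radius r1 and pigment-plus-growth radius r2 measured; QS inhibition = r2 − r1 (mm).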

Candida albicans [7] = experiment: Antifungal activity against Candida albicans CS35 assessed as reduction in fungal growth incubated for 18 hrs by two-fold serial dilution method; format: functional
Procedure, shortened: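 Broth microdilution per CLSI M27-A3/M38-A2. Selection: compounds active in agar diffusion. Twofold (1:1) dilutions in 0.1 ml yeast peptone dextrose medium; fluconazole as positive control.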

Candida albicans [8] = experiment: Antifungal activity against Candida albicans CS35 assessed as diameter of zone inhibition at 5 mg/ml incubated for 24 hrs by agar plate diffusion method; format: functional; details: read-out: DIZ
Procedure, shortened: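 Cup diffusion using Sabouraud's medium for C. albicans. 100 μL compound in DMSO (5 mg/mL) per well, DMSO as negative control, fluconazole as reference. 37 °C, 24 h; inhibition zone diameter in mm.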

Pseudomonas aeruginosa [9] = experiment: Antibacterial activity against Pseudomonas aeruginosa PAO1 assessed as diameter of zone inhibition at 5 mg/ml incubated for 24 hrs by agar plate diffusion method; format: functional; details: read-out: DIZ; procedure, shortened: as §1
Pseudomonas aeruginosa [10] = experiment: Antibacterial activity against Pseudomonas aeruginosa PAO1 assessed as reduction in bacterial growth incubated for 18 hrs by two-fold serial dilution method; format: functional; procedure, shortened: as §2
[11] = Safety index, ratio of IC50 for cytotoxicity against human WI-38 cells to IC50 for antiproliferative activity against human HepG2 cells; format: toxicity, cell-based; details: WI-38 cells versus HepG2 cells
MCF7 [12] = experiment: Induction of apoptosis in human MCF7 cells assessed as necrotic cells at […] incubated for 24 hrs by Annexin V-FITC and propidium iodide staining based flow cytometry analysis (reference value: 1.21 %); format: functional; design: dose or concentration left out as unconfirmed
[13] = Safety index, ratio of IC50 for cytotoxicity against human WI-38 cells to IC50 for antiproliferative activity against human HeLa cells; format: toxicity, cell-based; details: WI-38 cells versus HeLa cells
[14] = Safety index, ratio of IC50 for cytotoxicity against human WI-38 cells to IC50 for antiproliferative activity against human MCF7 cells; format: toxicity, cell-based; details: WI-38 cells versus MCF7 cells
[15] = target: Phosphatidylinositol 4,5-bisphosphate 3-kinase catalytic subunit alpha isoform (Homo sapiens, UniProt P42336); experiment: Inhibition of human PI3Kalpha by ELISA
Chain of Phosphatidylinositol 4,5-bisphosphate 3-kinase catalytic subunit alpha isoform (P42336 whole entry, canonical isoform): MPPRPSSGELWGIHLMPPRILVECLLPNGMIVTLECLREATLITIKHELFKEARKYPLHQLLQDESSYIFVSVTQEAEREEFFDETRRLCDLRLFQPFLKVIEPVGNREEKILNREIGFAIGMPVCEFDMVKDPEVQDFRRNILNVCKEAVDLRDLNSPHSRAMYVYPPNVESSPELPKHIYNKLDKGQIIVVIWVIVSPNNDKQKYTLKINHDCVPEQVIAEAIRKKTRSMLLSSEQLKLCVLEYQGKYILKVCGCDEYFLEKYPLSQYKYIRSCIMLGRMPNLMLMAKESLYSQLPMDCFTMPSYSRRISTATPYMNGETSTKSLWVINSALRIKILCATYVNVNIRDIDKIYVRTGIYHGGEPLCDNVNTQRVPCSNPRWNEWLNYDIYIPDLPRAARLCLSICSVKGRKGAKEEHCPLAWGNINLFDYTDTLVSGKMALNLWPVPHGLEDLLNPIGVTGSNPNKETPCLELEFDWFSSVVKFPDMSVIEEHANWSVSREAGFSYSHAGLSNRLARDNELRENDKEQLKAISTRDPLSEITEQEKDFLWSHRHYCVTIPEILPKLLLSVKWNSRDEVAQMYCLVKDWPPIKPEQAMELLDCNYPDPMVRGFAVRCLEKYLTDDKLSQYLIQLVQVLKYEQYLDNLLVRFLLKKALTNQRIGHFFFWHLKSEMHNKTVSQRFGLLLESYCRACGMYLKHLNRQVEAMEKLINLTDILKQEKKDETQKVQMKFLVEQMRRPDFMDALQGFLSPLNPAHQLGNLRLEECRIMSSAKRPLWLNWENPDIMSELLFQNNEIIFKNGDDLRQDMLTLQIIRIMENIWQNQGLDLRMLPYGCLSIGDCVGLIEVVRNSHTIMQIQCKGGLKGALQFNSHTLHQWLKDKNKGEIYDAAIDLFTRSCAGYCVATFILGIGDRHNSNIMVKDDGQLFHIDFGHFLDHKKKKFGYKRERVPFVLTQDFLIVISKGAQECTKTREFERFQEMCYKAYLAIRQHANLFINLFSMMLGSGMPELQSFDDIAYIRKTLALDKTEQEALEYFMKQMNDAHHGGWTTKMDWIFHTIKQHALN
Procedure, shortened: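 Human PI3Kα activity measured by ELISA in wells coated with a PI3K-specific antibody. Standard or test compound was added at room temperature and absorbance read. A log–log standard curve related absorbance to standard concentration. Percent inhibition was calculated against control, and IC50 was obtained from concentration/inhibition curves.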

MCF7 [16] = experiment: Induction of apoptosis in human MCF7 cells assessed as early apoptotic cells at […] incubated for 24 hrs by Annexin V-FITC and propidium iodide staining based flow cytometry analysis (reference value: 0.42 %); format: functional; design: dose or concentration left out as unconfirmed
MCF7 [17] = experiment: Induction of cell cycle arrest in human MCF7 cells assessed as accumulation at G2/M phase at […] incubated for 24 hrs by propidium iodide staining based flow cytometry analysis (reference value: 9.85 %); format: functional; design: dose or concentration left out as unconfirmed
MCF7 [18] = experiment: Induction of apoptosis in human MCF7 cells assessed as accumulation at preG1 phase at […] incubated for 24 hrs by propidium iodide staining based flow cytometry analysis (reference value: 1.78 %); format: functional; design: dose or concentration left out as unconfirmed
WI-38 = experiment: Cytotoxicity against human WI38 cells by MTT assay; format: cell-based
MCF7 [19] = experiment: Induction of cell cycle arrest in human MCF7 cells assessed as accumulation at G0-G1 phase at […] incubated for 24 hrs by propidium iodide staining based flow cytometry analysis (reference value: 53.89 %); format: functional; design: dose or concentration left out as unconfirmed
MCF7 [20] = experiment: Induction of apoptosis in human MCF7 cells assessed as late apoptotic cells at […] incubated for 24 hrs by Annexin V-FITC and propidium iodide staining based flow cytometry analysis (reference value: 0.15 %); format: functional; design: dose or concentration left out as unconfirmed
[21] = Safety index, ratio of IC50 for cytotoxicity against human WI-38 cells to IC50 for antiproliferative activity against human PC-3 cells; format: toxicity, cell-based; details: WI-38 cells versus PC-3 cells
MCF7 [22] = experiment: Induction of cell cycle arrest in human MCF7 cells assessed as accumulation at S phase at […] incubated for 24 hrs by propidium iodide staining based flow cytometry analysis (reference value: 36.26 %); format: functional; design: dose or concentration left out as unconfirmed

- IC50 (HepG2): 23.2 µM
- IC50 (MCF7 [1]): 29.9 µM
- IC50 (HeLa): 26.6 µM
- IC50 (PC-3): 38.1 µM
SMILES: C/C(=N\Nc1nc(-c2ccc(Cl)cc2)cs1)c1cc2ccccc2o1

SMILES: COc1ccc(/N=N/C(C=O)=C(/O)c2cc3ccccc3o2)cc1
- zone of inhibition at 5000 µg/mL (Staphylococcus aureus [2]): 7 mm
- IC50 (HepG2): 42.1 µM
- IC50 (PC-3): 56.3 µM
- zone of inhibition at 5000 µg/mL (Bacillus cereus [3]): 5 mm
- MIC (Staphylococcus aureus [4]): 128 µg/mL (≈ 397 µM)
- MIC (Bacillus cereus [5]): 265 µg/mL (≈ 822 µM)

- IC50 (HepG2): 64.5 µM
- IC50 (MCF7 [1]): 73.5 µM
- IC50 (PC-3): 83.8 µM
SMILES: CN1CCN(C(=S)Cc2cc3ccccc3o2)CC1

SMILES: COc1ccc(-c2csc(N/N=C(\C)c3cc4ccccc4o3)n2)cc1
- IC50 (HepG2): 15.7 µM
- IC50 (MCF7 [1]): 18.9 µM
- IC50 (HeLa): 18.7 µM
- IC50 (PC-3): 28.9 µM
- zone of inhibition at 5000 µg/mL [6]: 3 mm

- IC50 (HepG2): 27.7 µM
- IC50 (MCF7 [1]): 33.2 µM
- IC50 (HeLa): 32.7 µM
- IC50 (PC-3): 45.2 µM
SMILES: C/C(=N\Nc1nc(-c2ccc(Br)cc2)cs1)c1cc2ccccc2o1

SMILES: COc1ccc(C(=O)CSC(=S)N/N=C(\C)c2cc3ccccc3o2)cc1
- MIC (Candida albicans [7]): 256 µg/mL (≈ 642 µM)
- zone of inhibition at 5000 µg/mL (Candida albicans [8]): 5 mm
- IC50 (HepG2): 31.9 µM
- zone of inhibition at 5000 µg/mL (Pseudomonas aeruginosa [9]): 8 mm
- IC50 (MCF7 [1]): 38.4 µM
- IC50 (HeLa): 46.9 µM
- MIC (Pseudomonas aeruginosa [10]): 512 µg/mL (≈ 1280 µM)
- IC50 (PC-3): 73.3 µM

SMILES: Cc1ccc(/N=N/C(C=O)=C(/O)c2cc3ccccc3o2)cc1
- zone of inhibition at 5000 µg/mL (Staphylococcus aureus [2]): 6 mm
- IC50 (HepG2): 46.8 µM
- zone of inhibition at 5000 µg/mL (Pseudomonas aeruginosa [9]): 10 mm
- IC50 (MCF7 [1]): 58.6 µM
- MIC (Pseudomonas aeruginosa [10]): 512 µg/mL (≈ 1670 µM)
- IC50 (PC-3): 62 µM
- MIC (Staphylococcus aureus [4]): 128 µg/mL (≈ 418 µM)
- MIC (Bacillus cereus [5]): 256 µg/mL (≈ 836 µM)

SMILES: CCOC(=O)Cc1csc(N/N=C(\C)c2cc3ccccc3o2)n1
- selectivity ratio [11]: 4.75
- Activity (MCF7 [12]): 6.29%
- selectivity ratio [13]: 3.97
- IC50 (MCF7 [1]): 6.55 µM
- selectivity ratio [14]: 5.61
- IC50 (HeLa): 9.26 µM
- IC50 [15]: 7.8 µM
- IC50 (PC-3): 13.1 µM
- Activity (MCF7 [16]): 3.27%
- Activity (MCF7 [17]): 22.34%
- zone of inhibition at 5000 µg/mL [6]: 3 mm
- Activity (MCF7 [18]): 17.66%
- IC50 (WI-38): 36.8 µM
- Activity (MCF7 [19]): 43.95%
- Activity (MCF7 [20]): 8.1%
- selectivity ratio [21]: 2.8
- Activity (MCF7 [22]): 33.71%
